# Columns and labels:
# SF-539 = experiment: cells; format: cell-based; settings: Homo sapiens, SF-539, 72 h
# MOLT-4 = experiment: cells; format: cell-based; settings: Homo sapiens, MOLT-4, 72 h
# CCRF-CEM = experiment: cells; format: cell-based; settings: Homo sapiens, 72 h
# T-47D = experiment: cells; format: cell-based; settings: Homo sapiens, T47D, 72 h
# NCI-H522 = experiment: cells; format: cell-based; settings: Homo sapiens, NCI-H522, 72 h
# 371-kinase panel = experiment: Kinome screening, HotSpot assay platform; format: biochemical; settings: 10 μM, panel of 371 kinases
# Summary of the method: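 The HotSpot platform was run against a 371-kinase panel with test compounds at 1 µM and 10 µM. A hit was a kinase whose activity was inhibited by ≥50%.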
# MDA-MB-468 = experiment: cells; format: cell-based; settings: Homo sapiens, MDA-MB-468, 72 h
# SNB-19 = experiment: cells; format: cell-based; settings: Homo sapiens, SNB-19, 72 h
# SR = experiment: cells; format: cell-based; settings: Homo sapiens, 72 h
# HCC-2998 = experiment: cells; format: cell-based; settings: Homo sapiens, HCC 2998, 72 h
# UO-31 = experiment: cells; format: cell-based; settings: Homo sapiens, UO-31, 72 h
# HS 578T = experiment: cells; format: cell-based; settings: Homo sapiens, 72 h
# K-562 = experiment: cells; format: cell-based; settings: Homo sapiens, K562, 72 h
# Rael = experiment: cells; format: cell-based; settings: Homo sapiens, 72 h
# KM12 = experiment: cells; format: cell-based; settings: Homo sapiens, KM12, 72 h
# TK-10 = experiment: cells; format: cell-based; settings: Homo sapiens, TK-10, 72 h
# CAKI-1 = experiment: cells; format: cell-based; settings: Homo sapiens, CAKI-1, 72 h
# A498 = experiment: cells; format: cell-based; settings: Homo sapiens, A498, 72 h
# HL-60(TB) = experiment: cells; format: cell-based; settings: Homo sapiens, HL-60, 72 h
# CAMKIIγ = CAMKIIγ (Homo sapiens, UniProt Q13555); experiment: Cellular thermal shift assay; format: cell-based; settings: H9 cells, 5 μM, 1 hour; vs DMSO
# SK-MEL-5 = experiment: cells; format: cell-based; settings: Homo sapiens, SK-MEL-5, 72 h
# SK-MEL-2 = experiment: cells; format: cell-based; settings: Homo sapiens, SK-MEL-2, 72 h
# RXF 393 = experiment: cells; format: cell-based; settings: Homo sapiens, RXF 393, 72 h
# OVCAR-8 = experiment: cells; format: cell-based; settings: Homo sapiens, OVCAR-8, 72 h
# SNB-75 = experiment: cells; format: cell-based; settings: Homo sapiens, SNB-75, 72 h
# MDA-MB-435 = experiment: cells; format: cell-based; settings: Homo sapiens, MDA-MB-435, 72 h
# SK-MEL-28 = experiment: cells; format: cell-based; settings: Homo sapiens, SK-MEL-28, 72 h
# MALME-3M = experiment: cells; format: cell-based; settings: Homo sapiens, 72 h
# DHL6 = experiment: cells; format: cell-based; settings: Homo sapiens, 72 h
# A549/ATCC = experiment: cells; format: cell-based; settings: Homo sapiens, A549, 72 h
# BT-549 = experiment: cells; format: cell-based; settings: Homo sapiens, BT-549, 72 h
# H9 = experiment: cells; format: cell-based; settings: Homo sapiens, H9, 72 h
# Namalwa = experiment: cells; format: cell-based; settings: Homo sapiens, 72 h
# CaPan2 = experiment: cells; format: cell-based; settings: Homo sapiens, Capan-2, 72 h
# U251 = experiment: cells; format: cell-based; settings: Homo sapiens, U-251, 72 h
# NCI-H460 = experiment: cells; format: cell-based; settings: Homo sapiens, NCI-H460, 72 h
# OVCAR-5 = experiment: cells; format: cell-based; settings: Homo sapiens, OVCAR-5, 72 h
# SK-OV-3 = experiment: cells; format: cell-based; settings: Homo sapiens, SK-OV-3, 72 h
# Chain of CAMKIIγ (Q13555 whole entry): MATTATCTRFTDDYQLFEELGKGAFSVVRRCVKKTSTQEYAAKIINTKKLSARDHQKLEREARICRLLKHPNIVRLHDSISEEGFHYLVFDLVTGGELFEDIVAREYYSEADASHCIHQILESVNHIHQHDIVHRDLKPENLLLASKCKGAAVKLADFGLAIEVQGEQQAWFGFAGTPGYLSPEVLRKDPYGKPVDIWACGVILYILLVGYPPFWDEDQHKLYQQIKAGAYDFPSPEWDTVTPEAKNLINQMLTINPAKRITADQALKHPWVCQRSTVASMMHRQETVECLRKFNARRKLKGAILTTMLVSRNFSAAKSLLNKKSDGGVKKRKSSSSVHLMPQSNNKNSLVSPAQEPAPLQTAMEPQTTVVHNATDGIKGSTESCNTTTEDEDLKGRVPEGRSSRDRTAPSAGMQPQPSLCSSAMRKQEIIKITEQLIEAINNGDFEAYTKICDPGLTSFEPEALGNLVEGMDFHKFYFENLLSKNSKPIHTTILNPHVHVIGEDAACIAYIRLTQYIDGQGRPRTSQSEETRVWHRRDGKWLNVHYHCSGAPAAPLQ
structure (smiles),measurement,setting,value
"COc1cc2c3cc1Oc1c(OC)c(OC)cc4c1[C@@H](Cc1ccc(O)c(c1)Oc1ccc(cc1)C[C@@H]3N(C)CC2)N(C)CC4 [BBM, berbamine]",IC50,SF-539,5.25 µM
same,IC50,MOLT-4,10.7 µM
same,IC50,CCRF-CEM,11.4 µM
same,IC50,T-47D,15.7 µM
same,IC50,NCI-H522,21.3 µM
same,number of kinases whose activity was reduced by >50%,371-kinase panel,none
same,IC50,MDA-MB-468,10.4 µM
same,IC50,SNB-19,16.2 µM
same,IC50,SR,5.14 µM
same,IC50,HCC-2998,5.61 µM
same,IC50,UO-31,9.61 µM
same,IC50,HS 578T,12.4 µM
same,IC50,K-562,5.11 µM
same,IC50,Rael,5.87 µM
same,IC50,KM12,17.3 µM
same,IC50,TK-10,35.8 µM
same,IC50,CAKI-1,14.2 µM
same,IC50,A498,6.97 µM
same,IC50,HL-60(TB),5.98 µM
same,CAMKIIγ degradation temperature (CETSA),CAMKIIγ,did not shift the degradation temperature
same,IC50,SK-MEL-5,9.9 µM
same,IC50,SK-MEL-2,16 µM
same,IC50,RXF 393,16.9 µM
same,IC50,OVCAR-8,14.6 µM
same,IC50,SNB-75,17.6 µM
same,IC50,MDA-MB-435,13.5 µM
same,IC50,SK-MEL-28,15.4 µM
same,IC50,MALME-3M,9.82 µM
same,IC50,DHL6,15.9 µM
same,IC50,A549/ATCC,18.7 µM
same,IC50,BT-549,8.64 µM
same,IC50,H9,4.67 µM
same,IC50,Namalwa,20.7 µM
same,IC50,CaPan2,59.1 µM
same,IC50,U251,10.7 µM
same,IC50,NCI-H460,20.5 µM
same,IC50,OVCAR-5,9.88 µM
same,IC50,SK-OV-3,13.4 µM

# Source: PMC10824694 (Blood Advances, 2023)
